# Laboratory results as given in ChEMBL document CHEMBL3585334, “α- and β-Santalols Directly Interact with Tubulin and Cause Mitotic Arrest and Cytotoxicity in Oral Cancer Cells” (2015).
# Activity calls are given as the source filed them. No cut-off for these calls is given here.
# Legend:
# [1] = Growth inhibition of human SCC9 cells after 48 hrs by sulforhodamine B assay; format: functional; conditions: SCC-9, 48 h; for CC50: read-out: LC50 (the source's name)
# In short: (§1)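 Cells grown in DMEM with 10% FBS and 50 μg/mL gentamicin. They were exposed for 48 h to at least six concentrations, and the SRB assay was the read-out. GI50 was taken from log concentration–response curves of 3–9 independent experiments, each run in triplicate. Values are ± SEM.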
# [2] = Growth inhibition of human SCC25 cells after 48 hrs by sulforhodamine B assay; format: functional; conditions: SCC-25, 48 h; for CC50: read-out: LC50 (the source's name); in short: as §1
# Tubulin (Sus scrofa) [3] = target: T1, Tubulin (Sus scrofa) (UniProt P02554+P02550); assay: Binding affinity to porcine brain tubulin relative to colchicine
# In short: (§2)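 Displacement of colchicine or vinblastine from purified tubulin, with the santalol at up to 7000-fold excess over the reference drug.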
# [4] = Growth inhibition of human HSC3 cells after 48 hrs by sulforhodamine B assay; format: functional; conditions: HSC-3, 48 h; for CC50: read-out: LC50 (the source's name); in short: as §1
# Tubulin (Sus scrofa) [5] = target: T1, Tubulin (Sus scrofa); assay: Binding affinity to porcine brain tubulin relative to vinblastine; in short: as §2
# Tubulin (Sus scrofa) [6] = target: T1, Tubulin (Sus scrofa); assay: Inhibition of porcine brain tubulin polymerization at 50 uM
# SCC-4 [7] = assay: Induction of mitotic arrest in human SCC4 cells assessed as large multipolar spindles at 61.2 uM after 18 hrs by immunofluorescence microscopy; format: functional, cell-based
# [8] = Growth inhibition of human CAL27 cells after 48 hrs by sulforhodamine B assay; format: functional; conditions: CAL-27, 48 h; in short: as §1
# HN5 = assay: Growth inhibition of human HN5 cells after 48 hrs by sulforhodamine B assay; format: functional; conditions: HN5, 48 h; in short: as §1
# SCC-4 [9] = assay: Induction of cell cycle arrest in human SCC4 cells assessed as cells accumulation at G2/M phase at 4 times of LC50 concentration after 18 hrs by propidium iodide-staining based flow cytometry; format: functional
# In short: (§3)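 SCC-4 cells treated for 18 h with DMSO vehicle, 15 nM paclitaxel, or 1×, 2×, 3× or 4× LC50. Cells were stained with propidium iodide and cell-cycle distribution was read by flow cytometry. Three independent experiments.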
# SCC-4 [10] = assay: Induction of cell cycle arrest in human SCC4 cells assessed as cells accumulation at G2/M phase at 3 times of LC50 concentration after 18 hrs by propidium iodide-staining based flow cytometry; format: functional; in short: as §3
# [11] = Growth inhibition of human HSC2 cells after 48 hrs by sulforhodamine B assay; format: functional; conditions: HSC-2, 48 h; for CC50: read-out: LC50 (the source's name); in short: as §1
# SCC-4 [12] = assay: Induction of mitotic arrest in human SCC4 cells assessed as increase number of cells with a rounded morphology at 61.2 uM after 18 hrs by immunofluorescence microscopy; format: functional, cell-based
# SCC-4 [13] = assay: Induction of cell cycle arrest in human SCC4 cells assessed as cells accumulation at G2/M phase after 18 hrs by propidium iodide-staining based flow cytometry; format: functional; in short: as §3
# [14] = Growth inhibition of human SCC4 cells after 48 hrs by sulforhodamine B assay; format: functional; conditions: SCC-4, 48 h; for CC50: read-out: LC50 (the source's name); in short: as §1
# SCC-4 [15] = assay: Induction of mitotic arrest in human SCC4 cells assessed as punctuate and numerous spindles at 55.6 uM after 18 hrs by immunofluorescence microscopy; format: functional, cell-based
# SCC-4 [16] = assay: Induction of mitotic arrest in human SCC4 cells assessed as increase number of cells with a rounded morphology at 55.6 uM after 18 hrs by immunofluorescence microscopy; format: functional, cell-based
# Tubulin (Sus scrofa) [17] = target: T1, Tubulin (Sus scrofa); assay: Inhibition of porcine brain tubulin polymerization
# T1 sequence (P02550 whole entry, looked up): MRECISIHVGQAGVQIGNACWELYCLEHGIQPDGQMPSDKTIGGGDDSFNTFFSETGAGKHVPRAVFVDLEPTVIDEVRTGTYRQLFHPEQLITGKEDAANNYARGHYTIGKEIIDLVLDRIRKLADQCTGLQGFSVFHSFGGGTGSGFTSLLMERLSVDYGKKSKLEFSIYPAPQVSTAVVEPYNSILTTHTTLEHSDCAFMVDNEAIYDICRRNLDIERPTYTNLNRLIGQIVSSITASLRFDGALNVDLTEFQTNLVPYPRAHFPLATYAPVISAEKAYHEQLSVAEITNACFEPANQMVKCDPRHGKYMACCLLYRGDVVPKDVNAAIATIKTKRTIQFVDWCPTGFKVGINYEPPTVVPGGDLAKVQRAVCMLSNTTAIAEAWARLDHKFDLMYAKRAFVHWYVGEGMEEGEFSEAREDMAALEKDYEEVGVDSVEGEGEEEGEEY
# T1 sequence (P02554 whole entry, looked up): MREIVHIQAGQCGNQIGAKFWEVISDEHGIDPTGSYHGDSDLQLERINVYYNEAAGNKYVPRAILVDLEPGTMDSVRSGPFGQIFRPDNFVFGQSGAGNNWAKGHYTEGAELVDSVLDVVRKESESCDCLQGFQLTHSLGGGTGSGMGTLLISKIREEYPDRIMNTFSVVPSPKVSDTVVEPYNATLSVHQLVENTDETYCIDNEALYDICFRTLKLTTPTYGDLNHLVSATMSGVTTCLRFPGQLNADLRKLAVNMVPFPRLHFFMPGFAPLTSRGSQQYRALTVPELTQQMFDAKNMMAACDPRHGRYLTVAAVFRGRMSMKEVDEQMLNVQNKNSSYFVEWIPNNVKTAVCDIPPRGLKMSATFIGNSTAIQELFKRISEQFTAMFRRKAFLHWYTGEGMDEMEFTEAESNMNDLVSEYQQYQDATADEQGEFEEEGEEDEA
SMILES,GI50 [1],TGI [1],CC50 [1],GI50 [2],TGI [2],CC50 [2],fold change (FC) (Tubulin (Sus scrofa) [3]),GI50 [4],TGI [4],CC50 [4],fold change (FC) (Tubulin (Sus scrofa) [5]),inhibition (Tubulin (Sus scrofa) [6]),GI50 [8],TGI [8],GI50 (HN5),TGI (HN5),Activity (SCC-4 [9]),GI50 [11],TGI [11],CC50 [11],other results
C=C1[C@@H]2CC[C@@H](C2)[C@@]1(C)CC/C=C(/C)CO,4.2 µM,6.8 µM,14.5 µM,4.2 µM,6.3 µM,11.1 µM,> 7000,4.4 µM,6.1 µM,9.1 µM,> 7000,Active,5.7 µM,8.4 µM,6.3 µM,9.6 µM,Active,7.3 µM,9.4 µM,11.9 µM,Activity (SCC-4 [7]): Active; Activity (SCC-4 [10]): Active; Activity (SCC-4 [12]): Active; Activity (SCC-4 [13]): Dose-dependent effect; GI50 [14]: 5.8 µM; TGI [14]: 10 µM; CC50 [14]: 14.3 µM
C/C(=C/CC[C@]1(C)C2C[C@@H]3[C@H](C2)C31C)CO,3.4 µM,5.3 µM,9 µM,3.5 µM,6 µM,11.6 µM,> 7000,3.9 µM,5.4 µM,7.7 µM,> 7000,Active,5.5 µM,7.6 µM,5.3 µM,8.2 µM,Active,4.6 µM,9.2 µM,10.8 µM,Activity (SCC-4 [15]): Active; LC50 [8]: 11 µM; LC50 (HN5): 12.2 µM; Activity (SCC-4 [16]): Active; Activity (SCC-4 [13]): Dose-dependent effect; GI50 [14]: 4.5 µM; TGI [14]: 7.7 µM; CC50 [14]: 14 µM; inhibition (Tubulin (Sus scrofa) [17]): Dose-dependent effect
